Source: ChEMBL document CHEMBL1138353, “Facile stereospecific synthesis and biological evaluation of (S)- and (R)-2-amino-2-methyl-4-[123I]iodo-3-(E)-butenoic acid for brain tumor imaging with single photon emission computerized tomography” (J Med Chem, 2007)

How the values were obtained:
[1] = system: Lung; test: Biodistribution in 9L cells bearing Fischer 344 rat lung at 15 to 30 uCi, iv after 60 mins; type: ADME, organism-based; settings: in vivo, 1 h
Summary of the method: (§1)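 Male Fischer 344 rats (125–175 g) bearing intracranial 9L gliosarcoma implants; radioiodinated tracer (123I for S, 131I for R) purified in saline, given intravenously. Tissues harvested at 30, 60 or 120 min, radioactivity expressed as %ID/g (thyroid per organ). Groups: S study 5 rats per time; R study 5 at 30 min, 4 at 60 and 120 min.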

[2] = system: Testes; test: Biodistribution in 9L cells bearing Fischer 344 rat testes at 15 to 30 uCi, iv after 60 mins; type: ADME, organism-based, Testis; settings: in vivo, 1 h; summary of the method: as §1
[3] = system: Brain; test: Biodistribution in 9L cells bearing Fischer 344 rat brain at 15 to 30 uCi, iv after 60 mins; type: ADME, organism-based; settings: in vivo, 1 h; summary of the method: as §1
[4] = system: Lung; test: Biodistribution in 9L cells bearing Fischer 344 rat lung at 15 to 30 uCi, iv after 120 mins; type: ADME, organism-based; settings: in vivo, 2 h; summary of the method: as §1
[5] = system: 9L; test: Drug uptake per 10^6 cells in rat 9L cells after 30 mins assessed as uptake inhibition in presence of N-methyl-alpha-aminoisobutyric acid relative to control; type: ADME, cell-based; design: scale not given: the % may be the effect or the level left; settings: 0.5 h
Summary of the method: (§2)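 Cultured rat 9L gliosarcoma cells incubated 30 min with 131I-labelled tracer, with or without A-type inhibitor N-MeAIB or L-type inhibitor BCH. Uptake expressed as percent of initial dose per 1 × 10^6 cells, normalized for dose and cell number. Inhibition compared to control by one-way ANOVA; SD shown.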

[6] = system: Brain; test: Biodistribution in 9L cells bearing Fischer 344 rat brain at 15 to 30 uCi, iv after 120 mins; type: ADME, organism-based; settings: in vivo, 2 h; summary of the method: as §1
[7] = system: Liver; test: Biodistribution in 9L cells bearing Fischer 344 rat liver at 15 to 30 uCi, iv after 30 mins; type: ADME, organism-based; settings: in vivo, 0.5 h; summary of the method: as §1
[8] = system: Pancreas; test: Biodistribution in 9L cells bearing Fischer 344 rat pancreas at 15 to 30 uCi, iv after 120 mins; type: ADME, organism-based; settings: in vivo, 2 h; summary of the method: as §1
[9] = system: Lung; test: Biodistribution in 9L cells bearing Fischer 344 rat lung at 15 to 30 uCi, iv after 30 mins; type: ADME, organism-based; settings: in vivo, 0.5 h; summary of the method: as §1
[10] = system: Liver; test: Biodistribution in 9L cells bearing Fischer 344 rat liver at 15 to 30 uCi, iv after 120 mins; type: ADME, organism-based; settings: in vivo, 2 h; summary of the method: as §1
[11] = system: Testes; test: Biodistribution in 9L cells bearing Fischer 344 rat testes at 15 to 30 uCi, iv after 120 mins; type: ADME, organism-based, Testis; settings: in vivo, 2 h; summary of the method: as §1
[12] = system: Pancreas; test: Biodistribution in 9L cells bearing Fischer 344 rat pancreas at 15 to 30 uCi, iv after 30 mins; type: ADME, organism-based; settings: in vivo, 0.5 h; summary of the method: as §1
[13] = system: Rattus norvegicus; test: Biodistribution in 9L cells bearing Fischer 344 rat tumor at 15 to 30 uCi, iv after 120 mins; type: ADME, organism-based, Neoplasm; settings: in vivo, 2 h; summary of the method: as §1
[14] = system: Muscle tissue; test: Biodistribution in 9L cells bearing Fischer 344 rat muscle at 15 to 30 uCi, iv after 30 mins; type: ADME, organism-based; settings: in vivo, 0.5 h; summary of the method: as §1
[15] = system: Nucleic Acid; test: Ratio of drug level in tumor to brain in 9L cells bearing Fischer 344 rat at 15 to 30 uCi, iv after 120 mins; type: ADME, organism-based; settings: in vivo, 2 h
Summary of the method: (§3)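 Intracranial 9L gliosarcoma in male Fischer 344 rats (125–175 g). The 123I-labelled (S) or 131I-labelled (R) tracer was given iv in saline. Tumor and normal brain %ID/g were measured at 30, 60 or 120 min, and the ratio was taken from these. Groups were 5 per time for S, and 5/4/4 for R.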

[16] = system: Heart; test: Biodistribution in 9L cells bearing Fischer 344 rat heart at 15 to 30 uCi, iv after 30 mins; type: ADME, organism-based; settings: in vivo, 0.5 h; summary of the method: as §1
[17] = system: Muscle tissue; test: Biodistribution in 9L cells bearing Fischer 344 rat muscle at 15 to 30 uCi, iv after 60 mins; type: ADME, organism-based; settings: in vivo, 1 h; summary of the method: as §1
[18] = system: Kidney; test: Biodistribution in 9L cells bearing Fischer 344 rat kidney at 15 to 30 uCi, iv after 120 mins; type: ADME, organism-based; settings: in vivo, 2 h; summary of the method: as §1
[19] = system: Blood; test: Biodistribution in 9L cells bearing Fischer 344 rat blood at 15 to 30 uCi, iv after 30 mins; type: ADME, organism-based; settings: in vivo, 0.5 h; summary of the method: as §1
[20] = system: Pancreas; test: Biodistribution in 9L cells bearing Fischer 344 rat pancreas at 15 to 30 uCi, iv after 60 mins; type: ADME, organism-based; settings: in vivo, 1 h; summary of the method: as §1
[21] = system: Brain; test: Biodistribution in 9L cells bearing Fischer 344 rat brain at 15 to 30 uCi, iv after 30 mins; type: ADME, organism-based; settings: in vivo, 0.5 h; summary of the method: as §1
[22] = system: Nucleic Acid; test: Ratio of drug level in tumor to brain in 9L cells bearing Fischer 344 rat at 15 to 30 uCi, iv after 60 mins; type: ADME, organism-based; settings: in vivo, 1 h; summary of the method: as §3
[23] = system: Heart; test: Biodistribution in 9L cells bearing Fischer 344 rat heart at 15 to 30 uCi, iv after 120 mins; type: ADME, organism-based; settings: in vivo, 2 h; summary of the method: as §1
[24] = system: Bone; test: Biodistribution in 9L cells bearing Fischer 344 rat bone at 15 to 30 uCi, iv after 30 mins; type: ADME, organism-based, Bone element; settings: in vivo, 0.5 h; summary of the method: as §1
[25] = system: Testes; test: Biodistribution in 9L cells bearing Fischer 344 rat testes at 15 to 30 uCi, iv after 30 mins; type: ADME, organism-based, Testis; settings: in vivo, 0.5 h; summary of the method: as §1
[26] = system: Thyroid gland; test: Biodistribution in 9L cells bearing Fischer 344 rat thyroid at 15 to 30 uCi, iv after 60 mins; type: ADME, organism-based; settings: in vivo, 1 h; summary of the method: as §1
[27] = system: Thyroid gland; test: Biodistribution in 9L cells bearing Fischer 344 rat thyroid at 15 to 30 uCi, iv after 120 mins; type: ADME, organism-based; settings: in vivo, 2 h; summary of the method: as §1
[28] = system: Kidney; test: Biodistribution in 9L cells bearing Fischer 344 rat kidney at 15 to 30 uCi, iv after 60 mins; type: ADME, organism-based; settings: in vivo, 1 h; summary of the method: as §1
[29] = system: Spleen; test: Biodistribution in 9L cells bearing Fischer 344 rat spleen at 15 to 30 uCi, iv after 30 mins; type: ADME, organism-based; settings: in vivo, 0.5 h; summary of the method: as §1
[30] = system: Heart; test: Biodistribution in 9L cells bearing Fischer 344 rat heart at 15 to 30 uCi, iv after 60 mins; type: ADME, organism-based; settings: in vivo, 1 h; summary of the method: as §1
[31] = system: Muscle tissue; test: Biodistribution in 9L cells bearing Fischer 344 rat muscle at 15 to 30 uCi, iv after 120 mins; type: ADME, organism-based; settings: in vivo, 2 h; summary of the method: as §1
[32] = system: Blood; test: Biodistribution in 9L cells bearing Fischer 344 rat blood at 15 to 30 uCi, iv after 60 mins; type: ADME, organism-based; settings: in vivo, 1 h; summary of the method: as §1
[33] = system: Nucleic Acid; test: Ratio of drug level in tumor to brain in 9L cells bearing Fischer 344 rat at 15 to 30 uCi, iv after 30 mins; type: ADME, organism-based; settings: in vivo, 0.5 h; summary of the method: as §3
[34] = system: Blood; test: Biodistribution in 9L cells bearing Fischer 344 rat blood at 15 to 30 uCi, iv after 120 mins; type: ADME, organism-based; settings: in vivo, 2 h; summary of the method: as §1
[35] = system: Bone; test: Biodistribution in 9L cells bearing Fischer 344 rat bone at 15 to 30 uCi, iv after 60 mins; type: ADME, organism-based, Bone element; settings: in vivo, 1 h; summary of the method: as §1
[36] = system: Spleen; test: Biodistribution in 9L cells bearing Fischer 344 rat spleen at 15 to 30 uCi, iv after 120 mins; type: ADME, organism-based; settings: in vivo, 2 h; summary of the method: as §1
[37] = system: Liver; test: Biodistribution in 9L cells bearing Fischer 344 rat liver at 15 to 30 uCi, iv after 60 mins; type: ADME, organism-based; settings: in vivo, 1 h; summary of the method: as §1
[38] = system: Bone; test: Biodistribution in 9L cells bearing Fischer 344 rat bone at 15 to 30 uCi, iv after 120 mins; type: ADME, organism-based, Bone element; settings: in vivo, 2 h; summary of the method: as §1
[39] = system: Rattus norvegicus; test: Biodistribution in 9L cells bearing Fischer 344 rat tumor at 15 to 30 uCi, iv after 30 mins; type: ADME, organism-based, Neoplasm; settings: in vivo, 0.5 h; summary of the method: as §1
[40] = system: Spleen; test: Biodistribution in 9L cells bearing Fischer 344 rat spleen at 15 to 30 uCi, iv after 60 mins; type: ADME, organism-based; settings: in vivo, 1 h; summary of the method: as §1
[41] = system: Thyroid gland; test: Biodistribution in 9L cells bearing Fischer 344 rat thyroid at 15 to 30 uCi, iv after 30 mins; type: ADME, organism-based; settings: in vivo, 0.5 h; summary of the method: as §1
[42] = system: 9L; test: Drug uptake per 10^6 cells in rat 9L cells after 30 mins; type: ADME, cell-based; settings: 0.5 h; summary of the method: as §2
[43] = system: Kidney; test: Biodistribution in 9L cells bearing Fischer 344 rat kidney at 15 to 30 uCi, iv after 30 mins; type: ADME, organism-based; settings: in vivo, 0.5 h; summary of the method: as §1
[44] = system: Rattus norvegicus; test: Biodistribution in 9L cells bearing Fischer 344 rat tumor at 15 to 30 uCi, iv after 60 mins; type: ADME, organism-based, Neoplasm; settings: in vivo, 1 h; summary of the method: as §1

## C[C@](N)(/C=C/[123I])C(=O)O
[1]
  Drug uptake: 1.41 % ID/g
[2]
  Drug uptake: 0.58 % ID/g
[3]
  Drug uptake: 0.091 % ID/g
[4]
  Drug uptake: 0.98 % ID/g
[5]
  Activity: 85%
[6]
  Drug uptake: 0.096 % ID/g
[7]
  Drug uptake: 1.62 % ID/g
[8]
  Drug uptake: 7.7 % ID/g
[9]
  Drug uptake: 1.24 % ID/g
[10]
  Drug uptake: 1.27 % ID/g
[11]
  Drug uptake: 0.64 % ID/g
[12]
  Drug uptake: 11.9 % ID/g
[13]
  Drug uptake: 6.84 % ID/g
[14]
  Drug uptake: 1.35 % ID/g
[15]
  Ratio: 71
[16]
  Drug uptake: 1.31 % ID/g
[17]
  Drug uptake: 1.7 % ID/g
[18]
  Drug uptake: 18.4 % ID/g
[19]
  Drug uptake: 1.33 % ID/g
[20]
  Drug uptake: 10.7 % ID/g
[21]
  Drug uptake: 0.058 % ID/g
[22]
  Ratio: 75
[23]
  Drug uptake: 1.2 % ID/g
[24]
  Drug uptake: 0.51 % ID/g
[25]
  Drug uptake: 0.49 % ID/g
[26]
  Drug uptake: 0.24 %ID/organ
[27]
  Drug uptake: 0.18 %ID/organ
[28]
  Drug uptake: 22.9 % ID/g
[29]
  Drug uptake: 1.54 % ID/g
[30]
  Drug uptake: 1.4 % ID/g
[31]
  Drug uptake: 1.26 % ID/g
[32]
  Drug uptake: 1.22 % ID/g
[33]
  Ratio: 81
[34]
  Drug uptake: 1.03 % ID/g
[35]
  Drug uptake: 0.74 % ID/g
[36]
  Drug uptake: 1.08 % ID/g
[37]
  Drug uptake: 1.62 % ID/g
[38]
  Drug uptake: 0.64 % ID/g
[39]
  Drug uptake: 4.7 % ID/g
[40]
  Drug uptake: 1.73 % ID/g
[41]
  Drug uptake: 0.16 %ID/organ
[42]
  Drug uptake: 0.35 %ID
[43]
  Drug uptake: 24 % ID/g
[44]
  Drug uptake: 6.81 % ID/g
